In ChEMBL document CHEMBL4819122, “Novel 4-(piperazin-1-yl)quinolin-2(1H)-one bearing thiazoles with antiproliferative activity through VEGFR-2-TK inhibition” (Bioorg Med Chem, 2021):
The source made the active and inactive calls. The rule behind the calls is not given here.

Key:
[1] = tested on: SK-MEL-5; assay: Cytotoxicity against human SK-MEL-5 assessed as growth inhibition at 10 uM by NCI protocol relative to control; format: functional; settings: read-out: GI
In short: (§1)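 Run by NCI as a single-dose screen at 10 μM across the sixty-cell-line panel, which covers nine human tumour tissue types. The read-out is percent growth inhibition of treated cells relative to untreated cells.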

[2] = tested on: T47D; assay: Cytotoxicity against human T47D cells assessed as reduction in cell viability after 3 hrs by MTT assay
[3] = tested on: K562; assay: Cytotoxicity against human K-562 assessed as growth inhibition at 10 uM by NCI protocol relative to control; format: functional; settings: read-out: GI; in short: as §1
[4] = tested on: SF-295; assay: Cytotoxicity against human SF-295 assessed as growth inhibition at 10 uM by NCI protocol relative to control; format: functional; settings: read-out: GI; in short: as §1
[5] = tested on: NCI-H460; assay: Cytotoxicity against human NCI-H460 assessed as growth inhibition at 10 uM by NCI protocol relative to control; format: functional; settings: read-out: GI; in short: as §1
[6] = tested on: A549; assay: Cytotoxicity against human A549 assessed as growth inhibition at 10 uM by NCI protocol relative to control; format: functional; settings: read-out: GI; in short: as §1
[7] = tested on: MCF7; assay: Cytotoxicity against human MCF7 assessed as growth inhibition at 10 uM by NCI protocol relative to control; format: functional; settings: read-out: GI; in short: as §1
[8] = tested on: HOP-92; assay: Cytotoxicity against human HOP-92 assessed as growth inhibition at 10 uM by NCI protocol relative to control; format: functional; settings: read-out: GI; in short: as §1
[9] = tested on: MDA-MB-468; assay: Cytotoxicity against human MDA-MB-468 assessed as growth inhibition at 10 uM by NCI protocol relative to control; format: functional; settings: read-out: GI; in short: as §1
[10] = tested on: ACHN; assay: Cytotoxicity against human ACHN assessed as growth inhibition at 10 uM by NCI protocol relative to control; format: functional; settings: read-out: GI; in short: as §1
[11] = tested on: CCRF-CEM; assay: Cytotoxicity against human CCRF-CEM assessed as growth inhibition at 10 uM by NCI protocol relative to control; format: functional; settings: read-out: GI; in short: as §1
[12] = tested on: HL-60; assay: Cytotoxicity against human HL60 assessed as growth inhibition at 10 uM by NCI protocol relative to control; format: functional; settings: read-out: GI; in short: as §1
[13] = tested on: HCT-15; assay: Cytotoxicity against human HCT-15 assessed as growth inhibition at 10 uM by NCI protocol relative to control; format: functional; settings: read-out: GI; in short: as §1
[14] = tested on: RXF 393; assay: Cytotoxicity against human RXF 393 assessed as growth inhibition at 10 uM by NCI protocol relative to control; format: functional; settings: read-out: GI; in short: as §1
[15] = tested on: MOLT-4; assay: Cytotoxicity against human MOLT-4 assessed as growth inhibition at 10 uM by NCI protocol relative to control; format: functional; settings: read-out: GI; in short: as §1
[16] = tested on: MDA-MB-435; assay: Cytotoxicity against human MDA-MB-435 assessed as growth inhibition at 10 uM by NCI protocol relative to control; format: functional, cell-based; in short: as §1
[17] = tested on: RPMI-8226; assay: Cytotoxicity against human RPMI-8226 assessed as growth inhibition at 10 uM by NCI protocol relative to control; format: functional; in short: as §1
[18] = tested on: EKVX; assay: Cytotoxicity against human EKVX assessed as growth inhibition at 10 uM by NCI protocol relative to control; format: functional; settings: read-out: GI; in short: as §1
[19] = tested on: BT-549; assay: Cytotoxicity against human BT-549 assessed as growth inhibition at 10 uM by NCI protocol relative to control; format: functional; settings: read-out: GI; in short: as §1
[20] = tested on: PC-3; assay: Cytotoxicity against human PC3 assessed as growth inhibition at 10 uM by NCI protocol relative to control; format: functional; settings: read-out: GI; in short: as §1
[21] = tested on: NCI-H23; assay: Cytotoxicity against human NCI-H23 assessed as growth inhibition at 10 uM by NCI protocol relative to control; format: functional; settings: read-out: GI; in short: as §1
[22] = tested on: LOX IMVI; assay: Cytotoxicity against human LOX IMVI assessed as growth inhibition at 10 uM by NCI protocol relative to control; format: functional; settings: read-out: GI; in short: as §1
[23] = tested on: MDA-MB-231; assay: Cytotoxicity against human MDA-MB-231 assessed as growth inhibition at 10 uM by NCI protocol relative to control; format: functional; settings: read-out: GI; in short: as §1
[24] = tested on: NCI-H226; assay: Cytotoxicity against human NCI-H226 assessed as growth inhibition at 10 uM by NCI protocol relative to control; format: functional; settings: read-out: GI; in short: as §1
[25] = tested on: SF-268; assay: Cytotoxicity against human SF-268 assessed as growth inhibition at 10 uM by NCI protocol relative to control; format: functional; settings: read-out: GI; in short: as §1
[26] = tested on: A498; assay: Cytotoxicity against human A498 assessed as growth inhibition at 10 uM by NCI protocol relative to control; format: functional; settings: read-out: GI; in short: as §1
[27] = tested on: SNB-19; assay: Cytotoxicity against human SNB-19 assessed as growth inhibition at 10 uM by NCI protocol relative to control; format: functional; settings: read-out: GI
In short: (§2)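 Run by the NCI under its standard protocol: one dose of 10 μM against a sixty-line panel from nine human tumour tissues. Result given as percent growth inhibition of treated cells relative to untreated cells.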

[28] = tested on: SN12C; assay: Cytotoxicity against human SN12C assessed as growth inhibition at 10 uM by NCI protocol relative to control; format: functional; settings: read-out: GI; in short: as §2
[29] = tested on: NCI-H522; assay: Cytotoxicity against human NCI-H522 assessed as growth inhibition at 10 uM by NCI protocol relative to control; format: functional; settings: read-out: GI; in short: as §1
[30] = tested on: HCT-116; assay: Cytotoxicity against human HCT-116 assessed as growth inhibition at 10 uM by NCI protocol relative to control; format: functional; settings: read-out: GI; in short: as §1
[31] = tested on: UACC-62; assay: Cytotoxicity against human UACC-62 assessed as growth inhibition at 10 uM by NCI protocol relative to control; format: functional; settings: read-out: GI; in short: as §2
[32] = tested on: UO-31; assay: Cytotoxicity against human UO31 assessed as growth inhibition at 10 uM by NCI protocol relative to control; format: functional; settings: read-out: GI; in short: as §2
[33] = tested on: T47D; assay: Cytotoxicity against human T-47D assessed as growth inhibition at 10 uM by NCI protocol relative to control; format: functional; settings: read-out: GI; in short: as §2
[34] = tested on: IGROV-1; assay: Cytotoxicity against human IGROVI assessed as growth inhibition at 10 uM by NCI protocol relative to control; format: functional; settings: read-out: GI; in short: as §1

Cc1ccc(-c2csc(NC(=O)CN3CCN(c4cc(=O)n(-c5ccccc5)c5ccccc45)CC3)n2)cc1
inhibition of growth at 10 µM [1]: 13.5% | IC50 [2]: 16.5 µM | inhibition of growth at 10 µM [3]: 49.3% | inhibition of growth at 10 µM [4]: 14.4% | inhibition of growth at 10 µM [5]: 11.1% | inhibition of growth at 10 µM [6]: 12% | inhibition of growth at 10 µM [7]: 13.5% | inhibition of growth at 10 µM [8]: 13.8% | inhibition of growth at 10 µM [9]: 30.2% | inhibition of growth at 10 µM [10]: 15.1% | inhibition of growth at 10 µM [11]: 14.8% | inhibition of growth at 10 µM [12]: 19.9% | inhibition of growth at 10 µM [13]: 26% | inhibition of growth at 10 µM [14]: 13.2% | inhibition of growth at 10 µM [15]: 32.2% | growth inhibition (GI) [16]: inactive | growth inhibition (GI) [17]: inactive | inhibition of growth at 10 µM [18]: 26.5% | inhibition of growth at 10 µM [19]: 14.4% | inhibition of growth at 10 µM [20]: 23.1% | inhibition of growth at 10 µM [21]: 29.7% | inhibition of growth at 10 µM [22]: 12.2% | inhibition of growth at 10 µM [23]: 17.4% | inhibition of growth at 10 µM [24]: 17.3% | inhibition of growth at 10 µM [25]: 13.4% | inhibition of growth at 10 µM [26]: 18.6% | inhibition of growth at 10 µM [27]: 21.8% | inhibition of growth at 10 µM [28]: 13.1% | inhibition of growth at 10 µM [29]: 22.9% | inhibition of growth at 10 µM [30]: 20.2% | inhibition of growth at 10 µM [31]: 20.1% | inhibition of growth at 10 µM [32]: 27% | inhibition of growth at 10 µM [33]: 40.9% | inhibition of growth at 10 µM [34]: 20.2%

O=c1cc(N2CCNCC2)c2ccccc2n1-c1ccccc1
IC50 [2]: 92.1 µM | inhibition of growth at 10 µM [8]: 17% | growth inhibition (GI) [16]: inactive
